Measurements from different studies.
Target: D(2) dopamine receptor (DRD2, Homo sapiens, UniProt P14416)

| test | system | setting | endpoint | value | Compound |
| --- | --- | --- | --- | --- | --- |
| β-arrestin recruitment, agonist | HTLA |  | Emax | 35% | Cc1nc2cc(OCCCCN3CCN(c4cccc5c4OCCO5)CC3)ccc2s1 |
| ligand displacement, radioligand |  | 10 µM | inhibition | 82.1% | COc1ccc2c(c1)CN(CCCN1CCN(c3ccccc3OC)CC1)C2=O |
| enzyme activity, inhibitor |  | 10 µM | inhibition | 65.4% | O=C1C2CCCN2C(=O)N1CCCCN1CCN(c2cccc(Cl)c2)CC1 (stereo not shown) |
| ligand displacement, radioligand |  | 10 µM | inhibition | 37.8% | Clc1cncc(OC[C@H]2CN(CCN3CCc4ccccc43)CCO2)c1 |
| enzyme activity, inhibitor |  | 10 µM | inhibition | 48.3% | FC(F)(F)c1cccc(-c2ccc(CNCCCN3CCOCC3)o2)c1 |
| ligand displacement, radioligand |  | 10 µM | inhibition | 86.6% | O=C1c2ccccc2CCN1CCCCN1CCN(c2ccccn2)CC1 |
| binding |  |  | koff | 0.00742 s⁻¹ | O=C(CCCN1CCC(O)(c2ccc(Br)cc2)CC1)c1ccc(F)cc1 |
| ligand displacement |  | 10 µM | inhibition | -14.4% | Cn1nc(C(=O)NCc2ccc(C(=O)O)cc2)cc1-c1ccc2[nH]ccc2c1 |
| ligand displacement, radioligand |  | 10 µM | inhibition | 97.5% | COc1ccccc1N1CCN(CCCCN2CCc3ccccc3C2=O)CC1 |
| ligand displacement |  | 10 µM | inhibition | -6.57% | CCC(=NO)C(C)=Cc1ccc(F)c(C)c1 |
| ligand displacement, radioligand |  | 10 µM | inhibition | 31.5% | COc1cccc(OC[C@H]2CN(CCN3CCc4ccccc43)CCO2)c1 |
| enzyme activity, inhibitor |  | 10 µM | inhibition | 27.4% | COc1ccc(N2CCN(CC(O)COc3ccc(C(C)=O)cc3OC)CC2)cc1 (stereo not shown) |
| ligand displacement |  | 10 µM | inhibition | -12.2% | CCS(=O)(=O)c1cc2cc(C[C@](O)(CC(C)(C)c3ccc(F)cc3C(N)=O)C(F)(F)F)[nH]c2cn1 |
| ligand displacement, radioligand |  | 10 µM | inhibition | 20.9% | c1cncc(OC[C@@H]2CN(CCN3CCc4ccccc43)CCO2)c1 |
| ligand displacement |  | 10 µM | inhibition | 30.3% | O=C(O)[C@H]1[C@H](Cn2nnc3ccccc3c2=O)CC[C@@H]1C(=O)c1ccc(OCCC2CCOCC2)cc1 |
| enzyme activity, inhibitor |  | 10 µM | inhibition | 6.4% | O=C(NCCN1CCN(C(=O)c2ccccc2)CC1)C(=O)Nc1ccccc1 |
| ligand displacement |  | 10 µM | inhibition | -24% | CO[C@H]1CC[C@H](CNc2ccc(S(=O)(=O)NC(=O)c3ccc(N4CCN(CC5=C(c6ccc(Cl)cc6)CC(C)(C)CC5)CC4)cc3Oc3cnc4[nH]ccc4c3)cc2[N+](=O)[O-])CC1 |
| enzyme activity, inhibitor |  | 10 µM | inhibition | 20.6% | Cc1[nH]n(-c2ccc([N+](=O)[O-])cc2)c(=O)c1C=NCCN1CCN(C(=O)c2cccc(F)c2)CC1 |
| ligand displacement, radioligand |  | 10 µM | inhibition | 9.9% | O=C(CN1CCO[C@H](COc2cccnc2)C1)N1CCc2ccccc21 |
| enzyme activity, inhibitor |  | 10 µM | inhibition | 31.2% | O=C(c1ccccc1Cl)N1CCN(CCNc2cc(=O)oc3ccccc23)CC1 |
| ligand displacement |  | 10 µM | inhibition | 22.9% | O=c1nc(-c2ccccn2)sc2ccccc12 |
| enzyme activity, inhibitor |  | 10 µM | inhibition | 36.2% | CCOc1ccc(CNCC(O)c2ccccc2)cc1Br (stereo not shown) |
| ligand displacement |  | 10 µM | inhibition | 5.66% | C[C@H](c1ccnc(Nc2nc3ccc(-c4cc(N(C)C)ncn4)cc3[nH]2)c1)N1CCN(C(=O)CC(F)(F)F)CC1 |
| ligand displacement, radioligand |  | 10 µM | inhibition | 16.2% | Cc1ccc(OC[C@H]2CN(CCN3CCc4ccccc43)CCO2)cn1 |
| enzyme activity, inhibitor |  | 10 µM | inhibition | 17.1% | CC(=O)Nc1ccc(N2CC(O)=C(c3nc4ccccc4[nH]3)C2=N)cc1 |
